Screening results deposited in PubChem BioAssay by Johns Hopkins Ion Channel Center.
MrgX1 antag – blocks BAM8-22 activation of human MrgX1 receptor. Q96LB2. MRGX1-HEK293 calcium flux, Fluo-4, BAM8-22 antagonism; stronger effect = lower value. B-score at 10 µM. 310,000 compounds, 1.3% hits;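 active means calcium-response B-score plate-corrected more than 3 library SD below zero, starting fluorescence within 5 deviations, no agonist response on first addition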;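 further: peak minus trough fluorescence over baseline after final BAM8-22 challenge near maximal dose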
Target sequence (Q96LB2 whole entry, looked up): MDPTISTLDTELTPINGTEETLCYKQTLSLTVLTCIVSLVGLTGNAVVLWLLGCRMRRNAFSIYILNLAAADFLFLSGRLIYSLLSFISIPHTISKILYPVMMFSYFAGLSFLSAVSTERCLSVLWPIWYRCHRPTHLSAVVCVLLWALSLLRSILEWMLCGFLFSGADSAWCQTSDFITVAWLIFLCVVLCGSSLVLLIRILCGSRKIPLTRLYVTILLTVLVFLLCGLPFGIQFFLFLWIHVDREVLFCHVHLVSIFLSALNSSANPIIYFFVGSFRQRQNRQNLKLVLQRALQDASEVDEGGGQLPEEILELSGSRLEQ
MrgX1 agonist – human MrgX1 receptor agonism, primary screen; B-score at 10 µM; Q96LB2; MrgX1-HEK293 cells, Fluo-4 calcium fluorescence, agonist mode; stronger effect = higher value; 310,000 compounds, 0.44% hits;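 active means calcium response B-score plate-corrected fluorescence ratio at least 3 library SD, with starting fluorescence B-score inside 5 SD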
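Test system: HEK293 cells stably expressing human MrgX1 receptor; amount: 15,000 cells per well; doses: compound delivered in addition one of three; times: overnight plating before 1 h dye loading; detection: Fluo-4 NW calcium-flux fluorescence, kinetic read; read-out basis: B-scored fluorescence response ratio; controls: positive and negative controls per plate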
RGS4 block – inhibitors of human RGS4; P49798; HEK293 M3R/RGS4 inducible, Fluo-4 calcium flux; stronger effect = higher value; triggered by carbachol at its EC20; B-score at 10 µM; 310,000 compounds, 0.45% hits; AID 463165;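 active means B-score, a plate-corrected calcium signal, over three deviations above library mean, with baseline fluorescence within five deviations of library mean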;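 further: RGS4 expression induced by doxycycline in cells with stable M3 receptor; B-score is computed from the integrated fluorescence ratio over baseline after carbachol; higher B-score means a larger calcium signal and so more RGS4 inhibition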
Target sequence (P49798 whole entry, looked up): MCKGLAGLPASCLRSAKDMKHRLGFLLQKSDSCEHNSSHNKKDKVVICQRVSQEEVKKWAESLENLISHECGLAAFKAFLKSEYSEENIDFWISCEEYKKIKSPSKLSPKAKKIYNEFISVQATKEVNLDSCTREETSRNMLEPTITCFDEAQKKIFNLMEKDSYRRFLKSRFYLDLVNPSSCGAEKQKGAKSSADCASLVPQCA
RGS4 act – potentiators or activators of RGS4; B-score at 10 µM; HEK293 M3R/inducible RGS4, carbachol calcium flux Fluo4; stronger effect = lower value; AID 463111; 310,000 compounds, 0.92% hits;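 active means B-score of the integrated calcium signal more than 4 SD below the library mean, with starting fluorescence not abnormally high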;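 further: negative B-score means reduced calcium response which marks RGS4 activation or potentiation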
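Test system: HEK293 cells with stable M3R and inducible RGS4; also added: carbachol at ECmax as muscarinic agonist stimulus; schedule: dye loading 30 min 37 °C, buffer rest 30 min RT; technique: kinetic calcium fluorescence imaging with Fluo4-AM dye, 2 µM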
MrgX1 allo act – human MrgX1 positive allosteric modulation, primary screen; 310,000 compounds, 0.63% hits; Q96LB2; B-score at 10 µM; MrgX1-HEK293, Fluo-4 calcium flux, FDSS; stronger effect = higher value; AID 588675;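 active means plate-corrected calcium response at least 3 library SD above typical, normal starting fluorescence, not activating the receptor alone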;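 further: compound read alongside a low EC10 to EC30 dose of BAM8-22 agonist; peak minus trough fluorescence over baseline measured at the second addition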
Hits are given with their value; . = inactive; / = no result shown. In the library only some 3.5% were active in any assay of this set; here they are far more common.

SMILES	MrgX1 antag	MrgX1 agonist	RGS4 block	RGS4 act	MrgX1 allo act
Cc1cc(C)cc(N2C(=O)C3C4C=CC(C4)C3C2=O)c1 (centres undefined)	.	.	.	.	.
COc1ccc(NS(=O)(=O)c2cccc(C(=O)NNC(=O)c3cc(S(N)(=O)=O)ccc3OC)c2)cc1	.	.	.	.	.
O=C(CSc1ccc(-c2ccc(Cl)cc2)nn1)N1CCCc2ccccc21	.	.	.	.	.
CCN(CC)CCNC(=O)c1ccc(NC(=O)c2cn(-c3ccccc3)nc2-c2cccs2)cc1	.	.	.	-8.1	.
O=C(NC1CCCC1)c1n[nH]c2ccccc12	.	.	.	.	.
CN1CCN(C(=O)CN(C)S(=O)(=O)c2cc(Cl)ccc2Cl)CC1	.	.	.	.	.
O=S(=O)(c1ccccc1Br)N1CCC(O)(c2cccnc2)CC1	.	.	.	.	.
Nc1c2c(nc3ccc(Br)cc13)N(C1CCCCC1)CC2	.	.	.	.	14.4
Cc1nn(C)c(C(=O)N/N=C/c2ccccc2)c1[N+](=O)[O-]	.	.	.	-9.9	.
COc1ccc(N/N=C(/C(C)=O)N2CCCc3ccccc32)cc1	.	.	.	-7.99	.
CCOc1ccccc1CN1CCCC(C(=O)Nc2cccc(-n3cccn3)c2)C1 (centres undefined)	.	.	.	-7	.
Cc1ccc(S(=O)(=O)N2CCCNCC2)cc1	.	.	.	.	.
CC(=O)N1N=C(c2ccncc2)CC1c1ccccc1O (centres undefined)	-7.5	.	.	.	.
CC1(C)CCc2c([nH]c3ccccc3c2=O)O1	.	.	.	-7	.
CCOc1ccc2ncc(C(=O)c3ccc(OC)cc3)c(N3CCN(CC)CC3)c2c1	.	.	.	.	.
COc1cc(N2CCCC2)c(OC)cc1/C=C(/C#N)c1cccc(F)c1	-11	.	.	.	.
O=C(CSc1ccc(-c2ccc(F)cc2)nn1)N1CCCc2ccccc21	.	.	.	-7.4	.
N#Cc1ccc(C23CC4(C2)[C@H](CN(Cc2ccc(C(F)(F)F)cc2)[C@@H]4c2ccccc2)C3c2ccc(Cl)nc2)cc1 (some centres undefined)	/	/	.	.	/
CC1CCN(CC(C)OC(=O)c2ccc3c(c2)OCCO3)CC1 (centres undefined)	.	.	.	-7.29	.
O=C(COC(=O)c1cccs1)NCC1CCCCC1	.	.	.	.	.
CCN1CCN(C(=O)c2ccc(Sc3ccccc3Cl)c([N+](=O)[O-])c2)CC1	.	.	.	.	.
CCCCn1c(=O)nc2n(-c3ccccc3C)c3ccccc3cc-2c1=O	.	.	.	-7.6	.
C/C(=N/N1CCN(Cc2cccc3ccccc23)CC1)c1ccco1	.	.	.	.	.
C/C(=N\N=C(N)N)c1ccc(Cl)c(Cl)c1	.	.	.	.	14
CCOc1ccccc1NC(=O)C(Sc1ccccc1)c1ccccc1 (centres undefined)	-5.02	.	.	-7.29	.
SMILES	MrgX1 antag	MrgX1 agonist	RGS4 block	RGS4 act	MrgX1 allo act
CCOC(=O)c1ccc2c(c1)N(CC(=O)N1CCCC1)C(=O)C(C)(C)O2	.	.	.	.	.
CC(=O)c1sc(-c2ccc(Cl)cc2)cc1N	.	.	.	.	.
Cc1ccc2sc(NNC(=O)c3cc(=O)c4ccccc4o3)nc2c1C	-8.7	.	.	.	.
O=C(CCCN1C(=O)/C(=C\c2cccs2)SC1=S)Nc1cccnc1	.	.	.	.	.
O=[N+]([O-])c1ccc(NC(=S)NCc2ccncc2)cc1	-4.67	.	.	.	.
O=C(O)c1cc([N+](=O)[O-])ccc1N1CCC(Cc2ccccc2)CC1	.	39.8	.	.	.
CC(C)NC(C(=O)Nc1cc(Cl)cc(Cl)c1)c1ccccc1 (centres undefined)	.	.	.	.	.
Cc1nc(N2CCN(c3ccccn3)CC2)c2c(C)c(C(=O)N3CCN(c4cccc(Cl)c4)CC3)sc2n1	.	.	.	-7.1	.
O=C(O)Cn1cc(/C=c2/sc3nc4ccccc4n3c2=O)c2ccccc21	.	27	.	.	.
CCN(CC)C(=O)N1c2ccccc2Sc2ccccc21	.	.	.	.	.
CC(C)c1ccc(C(=O)N/N=C/c2cccc(Cl)c2Cl)cc1	.	.	.	.	6.49
Cc1nnc(NC(=O)c2ccc(C)c(S(=O)(=O)N3CCOCC3)c2)s1	.	.	.	.	.
COc1ccc(C2/C(=C(\O)c3ccc4c(c3)CC(C)O4)C(=O)C(=O)N2Cc2cccnc2)c(OC)c1 (centres undefined)	.	.	.	.	.
O=C(NC(NC(=S)Nc1ccc(Cl)cc1Cl)C(Cl)(Cl)Cl)c1cccc([N+](=O)[O-])c1 (centres undefined)	.	.	.	-7.23	.
O=C(NCCc1ccco1)C(=O)NCC1OCCCN1S(=O)(=O)c1cc(F)ccc1F (centres undefined)	.	.	.	.	.
O=C(N/N=C/c1cc(Cl)cc([N+](=O)[O-])c1O)c1cc(-c2ccccn2)nc2ccccc12	-5.5	.	.	.	.
CC(c1ccc(F)cc1)n1c(Cn2ncc3ccccc3c2=O)n[nH]c1=S (centres undefined)	.	.	.	.	.
O=C1CCCN1CCCNS(=O)(=O)c1ccc(Br)cc1	.	.	.	.	.
COc1ccc(CCNC(=O)C2CCC(=O)N(CC3CCCCC3)C2)cc1 (centres undefined)	/	/	.	-7.12	/
Cn1nc(C(=O)Nc2ccccc2N2CCCC2)c2ccccc2c1=O	.	.	.	.	12
CCOc1ccc(S(=O)(=O)NC(=O)c2ccccc2)cc1	.	.	.	.	.
O=C(CCS(=O)(=O)c1cccs1)Nc1ccc(C(=O)NC2CCCC2)cc1	.	.	.	.	.
Cc1ccc(C(=O)NNc2cc(=O)n(C)c(=O)n2C)cc1C	-5.1	.	.	.	.
CC(NC(=O)c1ccc(CS(=O)(=O)c2ccc(Cl)cc2)o1)c1ccc2c(c1)OCCO2 (centres undefined)	.	.	.	-7.39	.
CS(=O)(=O)Nc1ccc(C2=NN(S(C)(=O)=O)C(c3ccc4nccnc4c3)C2)cc1 (centres undefined)	.	.	.	.	.
SMILES	MrgX1 antag	MrgX1 agonist	RGS4 block	RGS4 act	MrgX1 allo act
CCCc1nc2ccc(NC(=O)c3ccco3)cc2c(=O)n1Cc1ccc(Cl)cc1	-6.71	.	.	.	.
CC(C)CN(C(=O)c1nn(C)c(=O)c2ccccc12)c1nc2ccccc2s1	.	.	.	.	7
COc1ccc(C(CCN2CCCCC2)c2c(OC)cc(OC)c3c(-c4ccccc4)cc(=O)oc23)cc1 (centres undefined)	.	.	.	.	14
COC(=O)c1ccc(CSc2nnc(SCc3ccc(C(=O)OC)o3)s2)o1	.	.	.	.	.
COc1cc(C(C)=O)ccc1Oc1cc(NN2CCCCC2)c([N+](=O)[O-])cc1[N+](=O)[O-]	.	.	.	.	.
CN(CCCN1CCCCC1)C(=O)c1cc(COc2ccc(F)cc2F)on1	-7.3	.	.	.	.
